Values after ≈ are worked out from the molar mass of the structure shown. Active and inactive are the calls of the source. No cut-off for these calls is given here.
How the values were obtained:
[1] = tested on: Staphylococcus aureus; assay: Antibacterial activity against methicillin-resistant Staphylococcus aureus ATCC 33592 assessed as inhibition of visible bacterial growth incubated for 18 to 20 hrs by CLSI method; format: functional; conditions: time 18-20 hrs
Method in brief: (§1)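 CLSI broth microdilution. Strains grown aerobically overnight on tryptic soy agar at 37 °C, adjusted to 0.5 McFarland and diluted in cation-adjusted Mueller–Hinton broth to about 5×10^5 CFU/mL. Compounds and control drugs serially diluted across the plate. Incubated aerobically at 37 °C for 18-20 h. MIC is the lowest concentration with no visible growth.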

[2] = tested on: Staphylococcus aureus; assay: Antibacterial activity against methicillin-resistant Staphylococcus aureus NRS 119 assessed as inhibition of visible bacterial growth incubated for 18 to 20 hrs by CLSI method; format: functional; conditions: time 18-20 hrs; method in brief: as §1
[3] = tested on: Staphylococcus aureus; assay: Antibacterial activity against methicillin-resistant Staphylococcus aureus NRS384 assessed as inhibition of visible bacterial growth incubated for 18 to 20 hrs by CLSI method; format: functional; conditions: time 18-20 hrs; method in brief: as §1
[4] = tested on: Staphylococcus aureus; assay: Antibacterial activity against methicillin-resistant Staphylococcus aureus NRS123 assessed as inhibition of visible bacterial growth incubated for 18 to 20 hrs by CLSI method; format: functional; conditions: time 18-20 hrs; method in brief: as §1
[5] = tested on: Staphylococcus aureus; assay: Antibacterial activity against methicillin-resistant Staphylococcus aureus NRS385 assessed as inhibition of visible bacterial growth incubated for 18 to 20 hrs by CLSI method; format: functional; conditions: time 18-20 hrs; method in brief: as §1
[6] = tested on: Staphylococcus aureus; assay: Antibacterial activity against methicillin-resistant Staphylococcus aureus NRS386 assessed as inhibition of visible bacterial growth incubated for 18 to 20 hrs by CLSI method; format: functional; conditions: time 18-20 hrs; method in brief: as §1
[7] = tested on: Listeria monocytogenes; assay: Antibacterial activity against Listeria monocytogenes ATCC 19111 assessed as inhibition of visible bacterial growth incubated for 18 to 20 hrs by CLSI method; format: functional; conditions: time 18-20 hrs
Method in brief: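 Broth microdilution per CLSI. Strains grown aerobically overnight on TSA at 37 °C, suspended to 0.5 McFarland, diluted in CAMHB to about 5×10^5 CFU/mL. Agents serially diluted across plate; aerobic incubation 37 °C for 18-20 h. MIC = lowest concentration completely preventing visible growth.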

[8] = tested on: Escherichia coli; assay: Antibacterial activity against Escherichia coli ATCC 25404 assessed as inhibition of visible bacterial growth at 16 ug/ml incubated for 18 to 20 hrs by CLSI method; format: functional, organism-based; conditions: B ATCC 25404, dose 16.0 µg/ml, time 18-20 hrs; method in brief: as §1
[9] = Hemolytic activity in human RBC at 128 ug/ml incubated for 60 mins relative to control; format: ADME, cell-based, Erythrocyte; conditions: red blood cells (erythrocytes), dose 128 µg/ml, read-out: Activity
Method in brief: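 Single-donor human erythrocytes as a 5% v/v suspension in PBS. Compounds serially diluted in PBS, in triplicate, and incubated with RBCs at 37 °C for 60 min. PBS served as the negative control and Triton-X as the positive control. Samples spun at 4,000 rpm for 5 min and supernatant absorbance read at 540 nm. Percent hemolysis = 100×(sample−negative)/(positive−negative).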

[10] = tested on: Staphylococcus aureus; assay: Synergistic antibacterial activity against methicillin-resistant Staphylococcus aureus ATCC 33592 assessed as fractional inhibitory concentration index in presence of daptomycin by checkerboard assay; format: functional
[11] = tested on: Staphylococcus aureus; assay: Synergistic antibacterial activity against methicillin-resistant Staphylococcus aureus ATCC 33592 assessed as fractional inhibitory concentration index in presence of Vancomycin; format: functional

For `O=C(Nc1nnc(-c2cccs2)o1)c1ccc(S(=O)(=O)C(F)(F)F)cc1`, the MIC [1] was 0.5 µg/mL (≈ 1.24 µM), the MIC [2] was 8 µg/mL (≈ 19.8 µM) and the MIC [3] was 4 µg/mL (≈ 9.92 µM). The MIC [4] was 4 µg/mL (≈ 9.92 µM), the MIC [5] was 8 µg/mL (≈ 19.8 µM) and the MIC [6] was 4 µg/mL (≈ 9.92 µM). For the same compound, the MIC [7] was 2 µg/mL (≈ 4.96 µM), the inhibition [8] was “inactive” and the hemolysis at 1 h, 128 ug/ml [9] was 37%. The “fractional inhibitory concentration index (FICI)” value [10] was 0.63 and the “fractional inhibitory concentration index (FICI)” value [11] was 1.03.
